Laboratory results reported in ChEMBL document CHEMBL1141282, “Isariotins A-D, alkaloids from the insect pathogenic fungus Isaria tenuipes BCC 7831” (J Nat Prod, 2007).
Converted amounts (≈) assume the structure as drawn. The source made the active and inactive calls. The calls are words filed in the database; no cut-off is given here.

Tests used:
[1] = tested on: Mycobacterium tuberculosis; assay: Antitubercular activity against Mycobacterium tuberculosis H37Ra; assay type: functional
Procedure, shortened: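 Whole-cell test against the H37Ra strain, with the minimum inhibitory concentration (MIC) read out in µg/mL.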

BC = assay: Cytotoxicity against human BC cells up to 20 ug/mL; assay type: functional, cell-based
Pyricularia grisea = assay: Antifungal activity against Magnaporthe grisea up to 50 ug/mL; assay type: functional, organism-based
Candida albicans = assay: Antifungal activity against Candida albicans up to 50 ug/mL; assay type: functional, organism-based
Plasmodium falciparum = assay: Antiplasmodial activity against Plasmodium falciparum K1 to 20 ug/mL; assay type: functional, organism-based
NCI-H187 = assay: Cytotoxicity against human NCI-H-187 cells up to 20 ug/mL; assay type: functional, cell-based
KB = assay: Cytotoxicity against human KB cells up to 20 ug/mL; assay type: functional, cell-based
Vero = assay: Cytotoxicity against African green monkey Vero cells up to 50 ug/mL; assay type: cell-based; settings: chlorocebus sabaeus

| SMILES | MIC [1] | Activity (BC) | Activity (Pyricularia grisea) | Activity (Candida albicans) | Activity (Plasmodium falciparum) | Activity (NCI-H187) | Activity (KB) | Activity (Vero) |
| --- | --- | --- | --- | --- | --- | --- | --- | --- |
| O=C(/C=C/CCCCCCCCCO)N[C@H]1C[C@@]2(O)C(=O)[C@H]([C@H](O)[C@@H]3O[C@@H]32)[C@H]1O [ISARIOTIN A] | 486 µM (≈ 200 µg/mL) | inactive | inactive | inactive | inactive | inactive | inactive | Not Active |
| O=C(O)CCCCCCCC/C=C/C(=O)N[C@H]1C[C@@]2(O)C(=O)[C@H]([C@H](O)[C@@H]3O[C@@H]32)[C@H]1O [ISARIOTIN B] | – | inactive | inactive | inactive | inactive | inactive | inactive | Not Active |
| CCCCCC(=O)CCC/C=C/C(=O)N[C@H]1C[C@@]2(O)C(=O)[C@H]([C@H](O)[C@@H]3O[C@@H]32)[C@H]1O [ISARIOTIN C] | 488 µM (≈ 200 µg/mL) | inactive | inactive | inactive | inactive | inactive | inactive | Not Active |
| CCCCCCC/C=C/C(=O)N[C@H]1C[C@@]2(O)C(=O)[C@H]([C@H](O)[C@@H]3O[C@@H]32)[C@H]1O [ISARIOTIN D] | 544 µM (≈ 200 µg/mL) | inactive | inactive | inactive | inactive | inactive | inactive | Not Active |
